Shown are actives, neighbours in structure and some others; about 3.9% of the full set was active somewhere.
SR-BI uptake up: activators of SR-BI mediated HDL lipid uptake; CHO ldlA[mSR-BI] cells, DiI-HDL uptake fluorescence, 3 h; 100 = double the neutral-control signal; hit rate 0.096% among 320,000; activation, % at 12.5 µM;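 active means mean replicate activation of at least 60% and every replicate at or above 60%; inconclusive means mean or all-replicate condition met, but not both; inactive means mean below 60% and not all replicates reaching 60%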;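 further: 0% = median plate neutral-control signal and 100% = twice that signal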
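Material – SR-BI-overexpressing, LDLR-lacking CHO cells · Medium – BSA-supplemented, HEPES-buffered Ham's F12, pH 7.4 · Doses – single concentration · Times – compound with DiI-HDL co-incubation, 3 h at 37 °C · Measured by – bottom-read fluorescence, 550/595 nm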
FXN GAA850 act: activators of GAA850 frataxin (FXN) promoter; HEK293 lucGAA850 FXN promoter luciferase reporter, 24 h; percent of 10 µM SAHA response; activation, % at 6 µM; hit rate 0.56% among 360,000;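 active means activation above the average of all compounds screened plus 3 SD, cutoff fixed separately per campaign, cut at about 7.5% in these data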;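 further: 0% = DMSO wells and 100% = 10 µM SAHA wells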
AHR act: activates the human aryl hydrocarbon receptor | P35869 | AHR-responsive luciferase reporter cells, luminescence | activation, % at 5 µM | hit rate 2.5% among 320,000; in the data active means activation above about 47%;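 further: 0% = vehicle wells and 100% = reference agonist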
SR-BI DiI inh: inhibitors of mouse SR-BI mediated HDL lipid uptake. Q61009. ldlA[mSR-BI] CHO cells, DiI-HDL uptake fluorescence, 3 h. inhibition, % at 12.5 µM. hit rate 0.96% among 320,000. AID 488896;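 active means mean replicate inhibition of at least 70% and a set share of replicates each scoring 70 or more; inconclusive means meets just one of the two criteria; inactive means fails both criteria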;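 further: 0% = median of neutral control wells and 100% = median of positive control wells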
ABCB6 inh 2: human ABCB6 transporter inhibition; Q9NP58; fluorescence ratio to DMSO, % at 10 µM; AID 602162; K562-ABCB6 porphyrin accumulation, flow cytometry, 1 h; active compounds read low; hit rate 0.19% among 360,000;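 active means fluorescence ratio to DMSO below 75%, the collection mean minus 3 SD; inconclusive means too few cells collected in the well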;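 further: signal is porphyrin accumulated inside mitochondria; 100% equals median channel fluorescence of DMSO control wells; lower ratio means ABCB6 inhibition with less porphyrin fluorescence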
Target sequence (Q9NP58 whole entry, looked up): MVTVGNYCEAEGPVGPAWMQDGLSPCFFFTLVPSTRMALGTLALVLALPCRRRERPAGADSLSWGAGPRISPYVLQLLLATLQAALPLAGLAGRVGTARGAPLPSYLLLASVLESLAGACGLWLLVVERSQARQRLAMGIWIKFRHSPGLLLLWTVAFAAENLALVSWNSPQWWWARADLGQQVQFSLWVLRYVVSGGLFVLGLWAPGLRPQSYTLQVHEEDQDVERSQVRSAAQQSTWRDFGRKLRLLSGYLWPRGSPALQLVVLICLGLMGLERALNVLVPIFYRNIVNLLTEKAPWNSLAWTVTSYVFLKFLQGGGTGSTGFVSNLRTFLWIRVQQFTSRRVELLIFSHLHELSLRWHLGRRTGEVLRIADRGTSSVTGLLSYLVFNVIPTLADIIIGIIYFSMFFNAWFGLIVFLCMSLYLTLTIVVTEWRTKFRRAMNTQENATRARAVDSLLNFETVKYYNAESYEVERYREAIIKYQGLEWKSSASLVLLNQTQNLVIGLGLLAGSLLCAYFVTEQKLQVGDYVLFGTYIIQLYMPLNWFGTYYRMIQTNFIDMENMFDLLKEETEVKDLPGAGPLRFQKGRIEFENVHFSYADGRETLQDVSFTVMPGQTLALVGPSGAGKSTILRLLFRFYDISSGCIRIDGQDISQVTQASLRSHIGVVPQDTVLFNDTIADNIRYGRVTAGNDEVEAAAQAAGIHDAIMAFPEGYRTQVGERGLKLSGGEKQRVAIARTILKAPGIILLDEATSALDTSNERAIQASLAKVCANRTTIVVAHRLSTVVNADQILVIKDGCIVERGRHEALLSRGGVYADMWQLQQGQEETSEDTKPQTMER
HIF act: HIF pathway transcriptional activation; U2OS HRE-luciferase reporter, luminescence; normalized: DMSO 0%, desferrioxamine 100%; activation, % at 7.5 µM (by protocol); hit rate 0.32% among 300,000; AID 1910;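 active means mean activation of at least 10% of the iron chelator positive control signal, with at least half of replicates also reaching 10%; inconclusive means mean and replicate majority disagree about reaching 10%; inactive means mean and most replicates under 10%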
GAA30 counter: GAA30 FXN promoter activation counter-screen; activation, % at 6 µM; shares compounds with FXN GAA850 act; hit rate 66% among 1,900; HEK293 lucGAA30 FXN promoter luciferase, 24 h; DMSO = 0%, 5 µM ipriflavone = 100%; AID 588350;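 active means mean activation above the mean of solvent-only control wells plus 3 SD, cut at about 22% in these data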;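 further: counterscreen of GAA850 promoter hits where activity marks nonselective or luminescence artifacts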
GAA850 confirm: GAA850 FXN promoter activation confirmation | HEK293 lucGAA850 FXN promoter luciferase reporter, 24 h; 100% = activation by SAHA | shares compounds with FXN GAA850 act | hit rate 86% among 1,900 | AID 588351 | activation, % at 6 µM;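 active means mean activation above a set limit taken from the primary screen, cut at about 8% in these data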;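 further: 0% = DMSO wells and 100% = 10 µM SAHA wells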
* marks the source's active call; other numbers are inactive results; ? = inconclusive; / = not tested or not shown.

SMILES	SR-BI uptake up	FXN GAA850 act	AHR act	SR-BI DiI inh	ABCB6 inh 2	HIF act	GAA30 counter	GAA850 confirm
CC(C)c1ccc(OCC(=O)N2CCCCCC2)c(Br)c1	9	7.8*	14	-9	93	2	86*	29*
CCN(C[C@H]1N[C@@](CC)(C(=O)OC)[C@H]2C(=O)N(Cc3ccccc3)C(=O)[C@@H]12)C(=O)Nc1ccc(Cl)cc1	-37	15*	1	37	103	/	31*	14*
COc1ccc(Cl)cc1CC1(C)C(=O)Nc2ccc(-c3ccccc3OC)cc21 (centres undefined)	/	12*	/	/	97	/	33*	12*
COc1ccc(OC)c(/C=N/NC(=O)c2cc3c(OC)cccc3[nH]2)c1	-70	-3	23	70	98	0	/	/
COc1ccc(C2=CC(=O)N(Nc3ccccc3)C2=O)cc1	/	8.2*	7	/	91	0	25*	11*
O=C1C(=Cc2ccccn2)CCc2ccccc21	/	7.8*	/	/	97	/	103*	31*
CC(C)n1c(Nc2ccccc2)nc2ccccc21	-9	-2	1	9	96	-2	/	/
Cc1c(Cc2ccccc2)sc(NC(=O)c2ccco2)c1C(N)=O	-5	8.8*	1	5	104	0	38*	11*
Cc1ccc(S(=O)(=O)Nc2nc(C)c(C(=O)NN)s2)cc1	-7	1	-1	7	101	-1	/	/
C/C=C/Cn1c(SCc2ccc(C)cc2)nc2c1c(=O)[nH]c(=O)n2C	-5	8.7*	3	5	95	0	23*	21*
CC1(C)CC1C(=O)Nc1ccc([N+](=O)[O-])cc1Br (centres undefined)	18	7.8*	1	-18	100	0	18	7
O=C(Cc1cccc(NC(=O)C2CCCN(C(=O)C3CCCC3)C2)c1)Nc1ccc(C(=O)N2CCCCC2)cc1 (centres undefined)	-63	0	/	63	94	/	/	/
COC(=O)[C@@H]1C[C@@H]2CC[C@@H](O)C[C@@H]2N1Cc1ccc(Cl)cc1	14	-2	4	-14	111	0	/	/
O=C(OCC(=O)N1CCN(C(=O)c2ccco2)CC1)c1cc(S(=O)(=O)Nc2ccc(Cl)cc2)ccc1O	-8	0	-1	8	96	0	/	/
O=C(Nc1ccccc1O)c1csc2c1CCCC2	-16	11*	31	16	97	3	119*	44*
NS(=O)(=O)c1cccc(NC(=O)COC(=O)Cc2ccc(S(=O)(=O)N3CCCCC3)s2)c1	-10	-1	-1	10	98	0	/	/
COc1ccnc(Oc2ccc(C)cc2)c1C#N	-5	3	42	5	96	1	/	/
N#CCCN1CCN(C(=S)c2ccc(-c3cccc(Cl)c3)o2)CC1	-3	8.6*	3	3	100	2	74*	31*
O=C(Nc1ccncc1)c1ccc2c(c1)OCCO2	9	3	11	-9	99	1	/	/
O=c1c(Cl)c(NCCCO)cnn1-c1nc2ccccc2[nH]1	27	29*	38	-27	95	7	61*	54*
COc1cccc(C2=NNC(=NCc3ccccc3)SC2)c1	-11	-1	1	11	100	2	/	/
CCOC(=O)CN1C(=O)S/C(=C/C=C/c2ccc(N(C)C)cc2)C1=O	-16	8.0*	4	16	262	1	78*	34*
CC(C)(C)N1C(=O)[C@H]2[C@@H](c3ccc(Br)cc3)N3C(=O)N(c4cccc(Cl)c4)C(=O)[C@@]3(Cc3ccccc3)[C@H]2C1=O	13	12*	0	-13	96	0	16	14*
COC(=O)[C@@]1(C)[C@H]2C(=O)N(Cc3ccccc3)C(=O)[C@H]2[C@H]2CN=C(SCc3ccc(C#N)cc3)N21	10	13*	/	-10	98	/	22*	12*
CCOC(=O)CCc1c(C)nc2cc(-c3ccc(Cl)cc3)[nH]n2c1=O	-2	-1	13	2	88	1	/	/
SMILES	SR-BI uptake up	FXN GAA850 act	AHR act	SR-BI DiI inh	ABCB6 inh 2	HIF act	GAA30 counter	GAA850 confirm
CCOC(=O)c1[nH]c(C)c(C(=O)C(C)C)c1C	-2	8.8*	3	2	93	1	77*	24*
CCn1nc(C)c(CN2CCC(n3nccc3NC(=O)c3ccccc3OC)CC2)c1C	-3	-2	3	3	96	-1	/	/
COCCCNc1nc2c(-c3ccc(C)cc3)nnn2c2ccccc12	-52	7.7*	17	52	99	0	92*	39*
CCOC(=O)/C=C/COc1ccccc1[N+](=O)[O-]	-17	8.3*	-1	17	97	4	89*	27*
O=S(=O)(CC(CN1CCCCC1)N1CCCCC1)c1ccccc1 (centres undefined)	25	8.4*	-1	-25	104	0	76*	30*
O=C(CCCCCCC(=O)c1ccccc1)c1ccccc1	-1	-1	0	1	100	-1	/	/
CN1CCN(c2ccc([N+](=O)[O-])c(-n3nc(-c4ccccc4)c4ccccc4c3=O)c2)CC1	/	2	10	/	99	-33	/	/
O=C(Nc1cccc(NC(=O)c2cccnc2)c1)c1ccccc1	-15	1	35	15	99	0	/	/
CC(=O)Nc1ccc(NC(=O)c2c(C)nc3ccccn23)cc1	3	-1	3	-3	99	1	/	/
CCOC(=O)c1cc2c(=O)n3ccccc3nc2n(CCOC)c1=NC(=O)C(C)(C)C	17	10*	1	-17	104	0	92*	35*
CC(=O)OC1CCC2C3CCC4OC(=O)CCC4C3CCC12C (centres undefined)	23	0	/	-23	98	/	/	/
COc1ccc(-c2csc(N3CCN(c4cc5c(cc4Cl)nc(-c4ccncc4)n5CCOCCO)CC3)n2)cc1	-61	-1	5	61	103	-4	/	/
COc1cc(/C=C(/C#N)c2nc3ccccc3[nH]2)ccc1OCC(=O)Nc1ccccc1C	-52	-13	7	52	89	/	/	/
CC[C@@]1(C(=O)OC)N[C@H](CN(C)C(=O)Nc2ccc(C)cc2)[C@@H]2C(=O)N(Cc3ccccc3)C(=O)[C@@H]21	-11	15*	6	11	98	/	42*	14*
CCN(CC)S(=O)(=O)c1cc(C(=O)Nc2cc(Cl)ccc2N2CCN(C)CC2)ccc1Cl	18	-1	2	-18	95	0	/	/
CC1CCN(S(=O)(=O)c2ccc3c(c2)C(=NO)c2cc(S(=O)(=O)N4CCC(C)CC4)ccc2-3)CC1	7	11*	1	-7	70*	/	-71	30*

Bioassay records (PubChem)
